Experimental findings from ChEMBL document CHEMBL1828629, “Identification of a non-phosphorylated, cell permeable, small molecule ligand for the Stat3 SH2 domain” (Bioorg Med Chem Lett, 2011) are described below.

pEC50, pIC50, pKi: −log10 of the molar value. Active and inactive are the calls of the source. No cut-off for these calls is given here.

Data set [1] concerns the target T1, Signal transducer and activator of transcription 3 (Homo sapiens, UniProt P40763). Conditions: MDA-MB-468, 20 uM.
The nature of data set [2]: Cytotoxicity against human JJN-3 cells after 72 hrs by MTS assay. In kind it is functional, cell-based. Particulars: JJN-3, 72 h. A general note: Tetrazolium dyes change colour on reduction, which living cells bring about.
The target in data set [3] is T1, Signal transducer and activator of transcription 3. Conditions: JJN3, 20 uM.
Data set [4] shares this target. Conditions: MDA-MB-468, 20 uM. This is another data set of the same source.
For data set [5] the target is unchanged. Particulars: JJN3, 20 uM. The source holds these as a separate data set.
For data set [6] the target is unchanged. Particulars: MDA-MB-468, 20 uM. This is another data set of the same source.
Data set [7] has the same target. Particulars: MDA-MB-468, 20 uM. This is another data set of the same source.
The nature of data set [8]: Solubility of the compound in water. Format: physicochemical. Particulars: buffer.
Data set [9] addresses T1, Signal transducer and activator of transcription 3. Particulars: JJN3, 20 uM. This is another data set of the same source.
Data set [10] shares this target. Particulars: JJN-3, 20 uM.
The target of data set [11] is T2, Signal transducer and activator of transcription 1 (Mus musculus, UniProt P42225).
T2 sequence (P42225 whole entry): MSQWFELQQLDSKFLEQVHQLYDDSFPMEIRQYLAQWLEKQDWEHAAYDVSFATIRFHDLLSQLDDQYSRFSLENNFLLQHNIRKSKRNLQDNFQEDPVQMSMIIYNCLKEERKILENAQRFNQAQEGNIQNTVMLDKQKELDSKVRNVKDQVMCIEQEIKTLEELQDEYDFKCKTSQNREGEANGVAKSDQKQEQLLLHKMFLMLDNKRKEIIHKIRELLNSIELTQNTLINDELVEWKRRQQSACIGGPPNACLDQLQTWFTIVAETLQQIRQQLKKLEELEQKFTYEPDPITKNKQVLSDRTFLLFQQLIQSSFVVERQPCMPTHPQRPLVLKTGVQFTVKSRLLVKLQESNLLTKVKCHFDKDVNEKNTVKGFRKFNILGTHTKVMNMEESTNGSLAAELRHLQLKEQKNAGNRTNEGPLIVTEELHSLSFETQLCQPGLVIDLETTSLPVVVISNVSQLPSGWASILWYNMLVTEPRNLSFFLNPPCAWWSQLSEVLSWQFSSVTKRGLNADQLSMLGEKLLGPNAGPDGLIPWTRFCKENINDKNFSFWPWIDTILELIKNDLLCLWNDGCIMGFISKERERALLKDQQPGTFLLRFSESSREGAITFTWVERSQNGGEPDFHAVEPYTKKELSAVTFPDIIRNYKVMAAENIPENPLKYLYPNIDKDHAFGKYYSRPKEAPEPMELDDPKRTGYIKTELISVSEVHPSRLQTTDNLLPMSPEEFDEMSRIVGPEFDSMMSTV
The experiment in a line: Inhibition of mouse STAT1 using fluorescent probe 5-carboxyfluorescein-GpYLPQTV-NH2 after 30 mins by fluorescence polarisation assay.

The target in data set [12] is T1, Signal transducer and activator of transcription 3. The experiment in a line: Inhibition of STAT3 phosphorylation in human JJN-3 cells at 100 uM after 24 hrs by Western blotting. Format: cell-based. The method, boiled down:
(§1)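 Intact MDA-468 or JJN3 cells were treated for 24 h, with DMSO as the untreated control. Cells were lysed in Tris-HCl/EDTA/1% NP-40/150 mM NaCl for 30 min on ice, freeze-thawed once at −80 °C and centrifuged at 12000g for 15 min. Whole-cell lysates were run on 6.5–15% SDS-PAGE and immunoblotted for pY705Stat3 and total Stat3.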
On the technique in general: In western blotting, separated proteins are transferred to a membrane and probed.

Data set [13] deals with T3, Signal transducer and activator of transcription 3 (Mus musculus, UniProt P42227). The experiment in a line: Inhibition of mouse STAT3 SH2 domain using fluorescent probe 5-carboxyfluorescein-GpYLPQTV-NH2 after 30 mins by fluorescence polarisation assay.
T3 sequence (P42227 whole entry, the tested form may be a part): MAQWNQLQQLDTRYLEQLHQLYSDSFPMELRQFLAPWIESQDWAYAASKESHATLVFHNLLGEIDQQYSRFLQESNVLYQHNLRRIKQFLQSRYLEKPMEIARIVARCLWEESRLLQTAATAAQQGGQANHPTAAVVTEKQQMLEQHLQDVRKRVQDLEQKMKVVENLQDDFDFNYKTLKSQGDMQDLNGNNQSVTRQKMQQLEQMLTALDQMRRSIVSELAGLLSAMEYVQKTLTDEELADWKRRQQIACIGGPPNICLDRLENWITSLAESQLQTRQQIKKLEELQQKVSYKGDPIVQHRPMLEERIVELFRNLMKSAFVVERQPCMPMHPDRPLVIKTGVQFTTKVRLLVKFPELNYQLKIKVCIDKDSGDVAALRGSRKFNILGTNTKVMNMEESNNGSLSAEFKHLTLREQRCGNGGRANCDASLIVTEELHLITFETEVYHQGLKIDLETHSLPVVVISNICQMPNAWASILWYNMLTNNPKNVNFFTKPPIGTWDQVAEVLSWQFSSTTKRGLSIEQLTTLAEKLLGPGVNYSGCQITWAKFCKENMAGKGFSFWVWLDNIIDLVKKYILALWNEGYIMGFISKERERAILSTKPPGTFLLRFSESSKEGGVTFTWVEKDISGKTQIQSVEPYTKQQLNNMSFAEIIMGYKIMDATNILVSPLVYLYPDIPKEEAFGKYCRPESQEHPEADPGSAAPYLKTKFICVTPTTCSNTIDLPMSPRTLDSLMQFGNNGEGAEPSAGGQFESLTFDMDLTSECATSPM
In data set [14] the target is T1, Signal transducer and activator of transcription 3. The experiment in a line: Inhibition of STAT3 phosphorylation in human MDA468 cells at 100 uM after 24 hrs by Western blotting. In kind it is cell-based. Particulars: MDA-MB-468. The method, boiled down: as §1
Data set [15] in a line: Inhibition of mouse STAT5 using fluorescent probe 5-carboxyfluorescein-GpYLPQTV-NH2 after 30 mins by fluorescence polarisation assay. (Polarisation of emitted light reports the rotation of a fluorescent probe.)
Data set [16] in a line: Lipophilicity, log P of the compound. Particulars: octanol/water. Format: physicochemical.
A further data set relates to DU-145. The experiment in a line: Cytotoxicity against human DU145 cells after 72 hrs by MTS assay. Format: functional, cell-based. Conditions: DU-145, 72 h.
The nature of data set [17]: Cytotoxicity against human MDA468 cells after 72 hrs by MTS assay. In kind it is functional, cell-based. Particulars: MDA-MB-468, 72 h.
Data set [18] addresses T1, Signal transducer and activator of transcription 3. The experiment in a line: Inhibition of STAT3 using fluorescent probe 5-carboxyfluorescein-GpYLPQTV-NH2 after 15 mins by fluorescence polarisation assay.
Data set [19] concerns the target T3, Signal transducer and activator of transcription 3. The experiment in a line: Inhibition of STAT3 in mouse NIH3T3/vSrc nuclear extract assessed as disruption of the Stat3-DNA complex pre-incubated for 30 mins by EMSA analysis. The method, boiled down:
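NIH3T3/vSrc nuclear extracts were pre-incubated with a range of compound concentrations for 30 min at room temperature. They were then incubated with 32P-labelled hSIE probe (c-fos m67 variant) for 30 min at 30 °C and resolved by EMSA. Stat3 DNA-binding bands were quantified as percent of control, and IC50 was derived from those plots.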

T1 sequence (P40763 whole entry): as the sequence (P42227 whole entry, the tested form may be a part) above, with D760E counted along it

Usually pEC50 stands for the EC50 on a negative log10 scale, so that one unit is a factor of ten. As for `CN(CC(=O)N(Cc1ccc(C2CCCCC2)cc1)c1ccc(C(=O)O)c(O)c1)S(=O)(=O)c1c(F)c(F)c(F)c(F)c1F`, the inhibition result in data set [1], in [3], in [4], in data set [5], in [6] and in data set [7] was “Active” throughout. The inhibition entry in data set [9] and in [10] was “Active” in each case. Further, in data set [2], the pEC50 is 4.78. The solubility result in data set [8] is recorded as “soluble”.
As usually defined, the pKi is the Ki on a negative log10 scale, so that one unit is a factor of ten. For `Cc1ccc(S(=O)(=O)N(C)CC(=O)N(Cc2ccc(C3CCCCC3)cc2)c2ccc(C(=O)O)c(O)c2)cc1`, the pKi in data set [11] is below 4.60; in [13] it was 4.82; in data set [15], below 4.60. Also, the inhibition result in [12] and in data set [14] was “Active” in each case.
The logP is the decadic logarithm of the partition coefficient of the neutral form, usually between octanol and water. `CN(CC(=O)N(Cc1ccc(C2CCCCC2)cc1)c1ccc(C(=O)O)c(O)c1)S(=O)(=O)c1cccc2ccccc12`: the pEC50 in data set [2] is 3.97; in the data set on DU-145 it was 4.13; in data set [17] it was 4.33. The same compound came in with a logP in [16] of 5.95. Besides, the solubility result in data set [8] is given as “Insoluble”.
In general, pIC50 refers to the negative decadic logarithm of the IC50, by convention in mol/L. Take `CN(CC(=O)N(Cc1ccc(C2CCCCC2)cc1)c1ccc(C(=O)O)c(O)c1)S(=O)(=O)c1cn(C)cn1`: the pKi in data set [18] was below 4.00. For the same compound, the pIC50 in [19] was below 3.52.
With `COc1ccc(S(=O)(=O)N(C)CC(=O)N(Cc2ccc(C3CCCCC3)cc2)c2ccc(C(=O)O)c(O)c2)cc1`, the pIC50 in [19] was 4.17.
With `CN(CC(=O)N(Cc1ccc(C2CCCCC2)cc1)c1ccc(C(=O)O)c(O)c1)S(=O)(=O)c1ccc(F)cc1`, the pIC50 in data set [19] was below 3.52.
The compound `CN(CC(=O)N(Cc1ccc(C2CCCCC2)cc1)c1ccc(C(=O)O)c(O)c1)S(=O)(=O)c1ccc(-c2ccccc2)cc1` showed a pKi in data set [18] of 5.21. In data set [19], the pIC50 is 4.18.
